Reference: PMC6405215 (Cell chemical biology, 2018)

Tests used:
human macrophages [1] = test: Macrophage phagocytosis of serum-treated zymosan; type: cell-based; conditions: human MΦ; for phagocytosis of STZ, dose response: 0.1pM-10 nM, 15 min preincubation; for increase of phagocytosis of STZ above vehicle: 10 pM
Outline: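 GM-CSF-differentiated human macrophages were plated at 50,000 cells/well in PBS++ and used 24 h later. Compounds (0.1 pM–10 nM) were added for 15 min at 37 °C, pH 7.45. FITC-labelled serum-treated zymosan was then added at 10:1 for 40 min at 37 °C. Extracellular signal was quenched with trypan blue and fluorescence read at Ex 493/Em 535 nm. Results are % above vehicle, triplicates from 3–4 donors, with curve fitting.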

[2] = test system: mock-transfected macrophages; test: Real-time phagocytosis of live E. coli, mock-transfected macrophages; type: cell-based, human; conditions: 10 nM
Outline: (§1)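 Macrophages were transfected with a human GPR32 expression vector or a mock vector (5 μg) using Jet-PEI. Cells were re-plated on chamber slides 48 h later and imaged 24 h after that in a stage-top incubator. Compound (10 nM) was given for 15 min at 37 °C, then BacLight Green-labelled E. coli at 50:1. Fluorescence was imaged every 10 min for 60 min, 4 fields/well at 40X. Results are % above vehicle from 3 donors.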

[3] = test system: DRV1-transfected macrophages; test: Real-time phagocytosis of live E. coli, macrophages overexpressing DRV1/GPR32; type: cell-based, human; conditions: 10 nM
Outline: as §1

DRV1/GPR32 [4] = target: T1, DRV1/GPR32 (Homo sapiens, UniProt O75388); test: GPR32 cAMP HTRF signaling assay; type: cell-based; conditions: for effect on forskolin-stimulated cAMP: forskolin 8 μM
T1 sequence (O75388 whole entry): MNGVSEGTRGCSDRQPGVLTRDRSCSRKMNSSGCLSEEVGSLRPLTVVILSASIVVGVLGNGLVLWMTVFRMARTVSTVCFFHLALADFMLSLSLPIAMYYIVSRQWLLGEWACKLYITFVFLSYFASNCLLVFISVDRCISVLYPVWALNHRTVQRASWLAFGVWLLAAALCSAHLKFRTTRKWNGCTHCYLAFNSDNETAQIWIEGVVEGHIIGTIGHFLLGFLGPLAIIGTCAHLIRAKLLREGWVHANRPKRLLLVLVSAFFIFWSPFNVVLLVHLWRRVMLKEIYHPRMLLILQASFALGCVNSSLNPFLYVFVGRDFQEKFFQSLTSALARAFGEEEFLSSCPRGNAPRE
Outline: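 CHO-K1 PathHunter GPR32 cells were seeded at 1,800 cells/well for 20 h, then stimulated with forskolin (8 μM final) plus Ro 20-1724 (100 μM final). Compounds were added as 1:3 dilutions (57 μM–1 nM final) for 30 min at 37 °C. cAMP was read by HTRF as the 665/615 nm ratio ×10,000. Forskolin alone set 0%; DMSO (0.57%) set −100%. Two experiments in triplicate.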

DRV1/GPR32 [5] = target: T1, DRV1/GPR32; test: GPR32 PathHunter β-Arrestin Assay; type: cell-based
Outline: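 CHO-K1 PathHunter GPR32 cells were grown with geneticin 800 μg/mL and hygromycin B 300 μg/mL, then seeded at 2,500 cells/well in 1536-well plates overnight. Compounds in DMSO were tested at 11 points (1:3, 57 μM–1 nM) for 90 min at 37 °C, then detection reagent was added for 1 h and luminescence read. DMSO (0.57%) set 0%; a 2-fold signal increase set 100%. Two experiments in triplicate.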

recombinant human DRV1 = recombinant human DRV1 (Homo sapiens, UniProt O75388); test: Electrical cell substrate impedance sensing; type: cell-based; conditions: for direction of impedance change: CHO cells expressing DRV1, concentration not stated
recombinant human DRV1, sequence (O75388 whole entry): as above
Outline: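 GPR32- or mock-transfected CHO cells were seeded at 0.1×10^6 per well of an 8-well ECIS electrode array. Test compounds were added in serum-free medium at 100 nM–10 μM. Impedance across the monolayer was recorded every 4 s for 10 min at 37 °C. Tracings are representative of 3 independent experiments.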

human macrophages [6] = test: CD163; type: cell-based; conditions: 10 nM, 24h; significant only for RvD1
CHO-WT cells = test: ECIS in wild-type CHO cells; type: cell-based, Chinese hamster; conditions: 1μM
[7] = hGPR32/DRV1-transfected, 10 min

| SMILES | phagocytosis of STZ (human macrophages [1]; 0.1–10 nM) | increase of phagocytosis of E. coli above vehicle control ([2]; 10 min) | increase of phagocytosis of E. coli above vehicle control [3, 7] [%] | EC50 (DRV1/GPR32 [4]) [nM] | effect on forskolin-stimulated cAMP (DRV1/GPR32 [4]) | EC50 (DRV1/GPR32 [5]) [nM] | direction of impedance change (recombinant human DRV1) | impedance change (recombinant human DRV1; CHO-DRV1, 100 nM-10 μM) | phagocytosis of STZ, dose response (human macrophages [1]) | increase of phagocytosis of STZ above vehicle (human macrophages [1]) | increase of CD163 levels compared to vehicle (human macrophages [6]) [%] | increase of phagocytosis of E. coli above vehicle control ([2]; 20–30 min) | increase of phagocytosis of E. coli above vehicle control ([3]; DRV1-transfected, 20–30 min) [%] | impedance change (recombinant human DRV1; CHO-hDRV1, 100 nM) | impedance change (CHO-WT cells) | β-arrestin signal increase above basal cell activity (DRV1/GPR32 [5]; GPR32 β-arrestin cells, 11 concentrations 57 μM to 1 nM) | impedance change (recombinant human DRV1; CHO-DRV1 cells, 1μM) | β-arrestin activity (DRV1/GPR32 [5]; dose response) |
| --- | --- | --- | --- | --- | --- | --- | --- | --- | --- | --- | --- | --- | --- | --- | --- | --- | --- | --- |
| NCCc1c[nH]c2ccc(O)cc12 [5-HT] | did not significantly increase phagocytosis | – | – | – | – | – | – | – | – | – | – | – | – | – | – | – | – | – |
| COc1cccc(C(=O)Nc2nnc(S(=O)(=O)N3CCOCC3)s2)c1 [C1A, 3-methoxy-N-(5-morpholin-4-ylsulfonyl-1,3,4-thiadiazol-2-yl)benzamide] | – | ~ 15% | > 70 | 380 | dose-dependently reduced forskolin-stimulated cAMP release | 930 | increased impedance | dose-dependently elicited rapid changes in impedance | enhanced phagocytosis in a dose-dependent manner | 35–40% | 4.7 | – | – | – | – | – | – | – |
| O=C(Nc1nnc(S(=O)(=O)N2CCOCC2)s1)c1cccc(Br)c1 [C1B, 3-bromo-N-(5-morpholin-4-ylsulfonyl-1,3,4-thiadiazol-2-yl)benzamide] | – | – | – | 320 | dose-dependently reduced forskolin-stimulated cAMP release | 3790 | increased impedance | dose-dependently elicited rapid changes in impedance | – | – | – | – | – | – | – | – | – | – |
| Cc1c(-c2cccc(NC(=O)c3ccc(F)c(F)c3)c2)nc2ncccn12 [C2A, 3,4-difluoro-N-[3-(3-methylimidazo[1,2-a]pyrimidin-2-yl)phenyl]benzamide] | – | – | > 40 | 50 | dose-dependently reduced forskolin-stimulated cAMP release | 370 | increased impedance | dose-dependently elicited rapid changes in impedance | enhanced phagocytosis in a dose-dependent manner | 35–40% | 13.3 | – | – | – | – | – | – | – |
| COc1cccc(C(=O)Nc2cccc(-c3nc4ncccn4c3C)c2)c1 [C2B, 3-methoxy-N-[3-(3-methylimidazo[1,2-a]pyrimidin-2-yl)phenyl]benzamide] | – | – | – | 190 | dose-dependently reduced forskolin-stimulated cAMP release | 1170 | increased impedance | dose-dependently elicited rapid changes in impedance | – | – | – | – | – | – | – | – | – | – |
| CC/C=C\C[C@H](O)/C=C/C=C\C=C\C=C\[C@@H](O)[C@@H](O)C/C=C\CCC(=O)O [RvD1, 7S,8R,17S-trihydroxy-4Z,9E,11E,13Z,15E,19Z-docosahexaenoic acid, reference compound] | – | – | – | – | – | – | reduced impedance | – | dose-dependently increased phagocytosis | ~ 60% | 25.7 | 30–40% | > 100 | time-dependently reduced impedance | – | – | – | – |
| COc1ccccc1N1CCN(CCN(C(=O)c2ccc(F)cc2)c2ccccn2)CC1 [pMPPF, 4-Fluoro-N-{2-[4-(2-methoxyphenyl)-1-piperazinyl]ethyl}-N-(2-pyridinyl)benzamide, reference compound] | – | – | – | – | dose-dependently reduced forskolin-stimulated cAMP release | 1160 | increased impedance | – | enhanced phagocytosis in a dose-dependent manner | ~ 60% | 13.7 | – | > 50 | – | did not give significant impedance changes | ~ 30% | increased | – |
| COc1ccccc1N1CCN(CCN(C(=O)c2ccc(I)cc2)c2ccccn2)CC1 [pMPPI, 4-iodo-N-{2-[4-(2-methoxyphenyl)-1-piperazinyl]ethyl}-N-(2-pyridinyl)benzamide, reference compound] | – | – | – | 2500 | increased forskolin-stimulated cAMP release | – | reduced impedance | – | enhanced phagocytosis in a dose-dependent manner | significantly less potent than pMPPF | 20.0 | – | – | – | did not give significant impedance changes | – | reduced impedance | not β-arrestin activities |
